Measured values: the array DNA melting data of Ke et al. (doi:10.1101/2024.01.08.574731)

How the values were obtained:
[1] = melting temperature; fluorescence melt of hairpins on a sequencing array, two-state fit, raised by 9.35 °C to match UV melts; conditions: sodium 0.088 M
In short: (§1)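 Bootstrapped two-state fits yielded melting temperature and folding enthalpy for library hairpins. Cy3 fluorescence, with annealed Cy3 and quencher oligos, was imaged on a sequenced MiSeq flow cell in 50 mM Na-HEPES pH 8.0, 25 mM NaCl in 2.5 °C steps up to 60 °C, and normalised to pre-quench Cy3 and to control constructs. Four replicates were combined by inverse variance, and fitted temperatures were raised by 9.35 °C to match UV melts.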

[2] = folding enthalpy; higher = less favourable; fluorescence melt of hairpins on a sequencing array, two-state fit; conditions: sodium 0.088 M
In short: as §1

Sequence	Tm [1]	folding enthalpy [2]
GTGCACTCGAAAGAGCAC (((..(((....))))))	45.2 °C	-27.8 kcal/mol
GTGCAGGGAAACTTGCGC (.(((.(....).))).)	42 °C	-31.2 kcal/mol
GTGCATCCGAAAGGACAC (((..(((....))))))	38.2 °C	-11.7 kcal/mol
GTGCCAACGAAAGTTCAC (((..(((....))))))	36.3 °C	-4.38 kcal/mol
GTGCCACGAAAGTGCCAC (((.(((....))).)))	47.6 °C	-20.5 kcal/mol
GTGCCACGAAAGTGTCAC (((.(((....))).)))	53.1 °C	-30 kcal/mol
GTGCCAGGAAACCGGCAC (((((.(....).)))))	59.2 °C	-42.2 kcal/mol
GTGCCCCGAAAGGGACAC (((.(((....))).)))	62.5 °C	-42.9 kcal/mol
GTGCCCGAAAGGGGCCAC ((((((....)))..)))	47.7 °C	-10.9 kcal/mol
GTGCCCGAAAGGGTCCAC ((((((....)))..)))	41 °C	-10.3 kcal/mol
GTGCCCGAAAGGGTTCAC ((((((....)))..)))	41.1 °C	-11.8 kcal/mol
GTGCCCGCGAAAGCGCAC (((..(((....))))))	45.5 °C	-13.5 kcal/mol
GTGCCGCCGAAAGGCCAC (((..(((....))))))	60 °C	-9.13 kcal/mol
GTGCCGGCGAAAGCCCAC (((..(((....))))))	59.9 °C	-6.81 kcal/mol
GTGCCGGGAAACCGGCGC (.(((((....))))).)	67.3 °C	-18.2 kcal/mol
GTGCCGTCGAAAGACCAC (((..(((....))))))	49.7 °C	-6.11 kcal/mol
GTGCCTCGAAAGAGCAC (((.(((....))))))	53.5 °C	-28.5 kcal/mol
GTGCGAACGAAAGTTCAC (((..(((....))))))	53.3 °C	-12.1 kcal/mol
GTGCGACCGAAAGGTCAC (((..(((....))))))	60 °C	-13.1 kcal/mol
GTGCGAGCGAAAGCTCAC (((..(((....))))))	59.4 °C	-12.2 kcal/mol
GTGCGATCGAAAGATCAC (((..(((....))))))	44.4 °C	-18.2 kcal/mol
GTGCGCCCGAAAGGGCAC (((..(((....))))))	64.3 °C	-10.4 kcal/mol
GTGCGCCGAAAGGCTCAC (((.(((....))).)))	56.9 °C	-29.1 kcal/mol

Sequence	Tm [1]	folding enthalpy [2]
GTGCGCGAAAGCGACCAC ((((((....)))..)))	43.8 °C	-10.4 kcal/mol
GTGCGCGAAAGCGAGCAC ((((((....)))..)))	57.7 °C	-25.5 kcal/mol
GTGCGCGAAAGCGTTCAC ((((((....)))..)))	39.9 °C	-11.3 kcal/mol
GTGCGCGGAAACACGCAC (((((.(....).)))))	59.7 °C	-46.6 kcal/mol
GTGCGGCGAAAGCCACAC (((.(((....))).)))	62.1 °C	-29.2 kcal/mol
GTGCGGGGAAACTCGCAC (((((.(....).)))))	61.2 °C	-40.1 kcal/mol
GTGCGTGGAAACACACAC (((.(((....))).)))	48.6 °C	-37.9 kcal/mol
GTGCGTGGAAACACGCGC (.(((((....))))).)	65.9 °C	-18 kcal/mol
GTGCGTGGAAACACGTAC ((.((((....)))).))	56.1 °C	-32.8 kcal/mol
GTGCGTGGAAACATGCGC (.((.((....)).)).)	49.5 °C	-29.6 kcal/mol
GTGCGTGGAAACGCGTAC ((.((.(....).)).))	42.7 °C	-10.9 kcal/mol
GTGCTAGAAATAGCAC ((((((....))))))	56.5 °C	-40.3 kcal/mol
GTGCTAGGAAACTAACAC (((.(((....))).)))	34.4 °C	-27.7 kcal/mol
GTGCTAGGAAACTAGCGC (.(((((....))))).)	53.5 °C	-39.6 kcal/mol
GTGCTAGGAAACTGGCAC ((((.((....)).))))	53.5 °C	-45.4 kcal/mol
GTGCTCCCGAAAGGGCAC (((..(((....))))))	49.8 °C	-19.9 kcal/mol
GTGCTCCGAAAGGACAC (((.(((....))))))	51.9 °C	-27.4 kcal/mol
GTGCTCCGAAAGGATCAC (((.(((....))).)))	50.2 °C	-31.9 kcal/mol
GTGCTCGAAAGAGACCAC ((((((....)))..)))	34.4 °C	-14.6 kcal/mol
GTGCTCGAAAGAGATCAC ((((((....)))..)))	30.9 °C	-13.6 kcal/mol
GTGCTCGAAAGAGCCAC ((((((....))).)))	49 °C	-11.2 kcal/mol
GTGCTCGAAAGAGCTCAC ((((((....)))..)))	42.8 °C	-10.8 kcal/mol
GTGCTCGAAAGAGGCAC ((((((....))).)))	55.2 °C	-24.7 kcal/mol

Sequence	Tm [1]	folding enthalpy [2]
GTGCTCGAAAGAGTCCAC ((((((....)))..)))	31.8 °C	-13.1 kcal/mol
GTGCTCGAAAGAGTTCAC ((((((....)))..)))	34.6 °C	-13.6 kcal/mol
GTGCTCGGAAACAAGCAC (((((.(....).)))))	46.2 °C	-31.9 kcal/mol
GTGCTCGGAAACGAGTGC (..((((....))))..)	50.4 °C	-24.2 kcal/mol
GTGCTGACGAAAGTCCAC (((..(((....))))))	40.8 °C	-11.9 kcal/mol
GTGCTGCGAAAGCAACAC (((.(((....))).)))	56.5 °C	-33.8 kcal/mol
GTGCTGGGAAACTAGCAC (((((.(....).)))))	54.3 °C	-41.3 kcal/mol
GTGCTTCCGAAAGGACAC (((..(((....))))))	39.7 °C	-22.1 kcal/mol
GTGCTTGAAAAAGCAC ((((((....))))))	63.3 °C	-27.9 kcal/mol
GTGCTTGCGAAAGCACAC (((..(((....))))))	61.4 °C	-13.1 kcal/mol
GTGGAACCGAAAGGTCAC (((..(((....))))))	42.3 °C	-21.9 kcal/mol
GTGGAAGGAAACCTCCAC (((((.(....).)))))	44.1 °C	-34 kcal/mol
GTGGAAGGAAACTTTCAC (((.(((....))).)))	43.2 °C	-33 kcal/mol
GTGGACACGAAAGTGCAC (((..(((....))))))	45 °C	-18.1 kcal/mol
GTGGACGGAAACGCCCAC ((((.((....)).))))	53.2 °C	-56.1 kcal/mol
GTGGAGGCGAAAGCCCAC (((..(((....))))))	52.9 °C	-17.1 kcal/mol
GTGGAGGGAAACCTTCGC (.(.(((....))).).)	34.1 °C	-26.7 kcal/mol
GTGGAGGGAAACTTCCGC (.(((.(....).))).)	35.1 °C	-26.7 kcal/mol
GTGGATGGAAACACCCAC ((((.((....)).))))	44.2 °C	-32.6 kcal/mol
GTGGCAACGAAAGTTCAC (((..(((....))))))	27.8 °C	-7.15 kcal/mol
GTGGCCGAAAGGCATCAC ((((((....)))..)))	39.5 °C	-11.8 kcal/mol
GTGGCCGAAAGGCCTCAC ((((((....)))..)))	40.4 °C	-7.49 kcal/mol
